Measured values reported in PMC12040810 (AMB Express, 2025).
Converted amounts (≈) assume the structure as drawn. “And” between values parts separate entries of the source, which are not always exact repeats. Equal values may be shown once.

Key:
L. major promastigotes = experiment: In vitro anti-promastigote activity, viability by eosin 0.1% vital stain; assay type: cell-based; conditions: Leishmania major, 48 h
Procedure, shortened: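 L. major promastigotes (strain MRHO/IR/75/ER) were kept in RPMI 1640 (pH 7.4) with 20% FBS, 25 mM HEPES and penicillin/streptomycin at 24 °C, passaged every 3 days. Log-phase cells (100 µl at 1 × 10^6/ml) received 100 µl of test compound solution; PBS was the negative control. Plates were held at 26 °C.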

[1] = Biochemical analysis of serum AST and ALT; assay type: in vivo, BALB/c mice; conditions: for level of AST: serum, after treatment, P = 0.072
Procedure, shortened: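 Female BALB/c mice (about 20 g, 6–7 weeks), 5 per group, were infected subcutaneously at the tail base with L. major promastigotes and then given topical ointment treatments. After 28 days, serum was drawn and AST and ALT were measured with a commercial kit. The manufacturer's normal ranges were ALT 75–90 IU/l and AST 125–155 IU/l.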

human blood suspension = experiment: Hemolytic assay, spectrophotometric, free hemoglobin at 540 nm; assay type: cell-based
L929 cell line = experiment: Cell toxicity assay; assay type: cell-based
L. major = experiment: In vivo anti-leishmanial effects, lesion size after topical ointment treatment; parameters: species or system BALB/c mice; conditions: group receiving amphotericin B
Procedure, shortened: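 Female BALB/c mice (about 20 g, 6–7 weeks), 5 per group, were injected subcutaneously at the tail base with 1.5 × 10^6 stationary-phase L. major promastigotes. Nodules and ulcers formed by day 21, and lesion amastigotes were confirmed by microscopy at 1000×. Topical ointments were given over 28 days, with vehicle ointment or PBS as controls. Lesion diameter was measured weekly with a dial micrometer before and after treatment.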

[2] = 12 h, composition as in the label, concentration of controls not given
[3] = 24 h, composition as in the label, concentration of controls not given
[4] = 48 h, composition as in the label, concentration of controls not given
[5] = 6 h, composition as in the label, concentration of controls not given

Row | Compound | IC50 (L. major promastigotes) | toxicity judged by AST and ALT ([1]; blood samples after 28 days, in words) | level of AST [1] | Hemolytic activity (%) ± SD (human blood suspension; 12 h, amphotericin B 500 µg/ml) | Hemolytic activity (%) ± SD (human blood suspension; 24 h, amphotericin B 500 µg/ml) | Hemolytic activity (%) ± SD (human blood suspension; 48 h, amphotericin B 500 µg/ml) | Cytotoxic activity (%) ± SD (L929 cell line; 6 h, amphotericin B 500 µg/ml) | Cytotoxic activity (%) ± SD (L929 cell line; 12 h, amphotericin B 500 µg/ml) | Cytotoxic activity (%) ± SD (L929 cell line; 24 h, amphotericin B 500 µg/ml) | toxicity in the MTT assay (L929 cell line; in words, chitosan at 10, 50, and 100 mg/ml) | wound size after 28 days (L. major; after 28 days of treatment) | wound size before treatment (L. major; before treatment) | Hemolytic activity (%) ± SD (human blood suspension; [2]) | Hemolytic activity (%) ± SD (human blood suspension; [3]) | Hemolytic activity (%) ± SD (human blood suspension; [4]) | Cytotoxic activity (%) ± SD (L929 cell line; [5]) | Cytotoxic activity (%) ± SD (L929 cell line; [2]) | Cytotoxic activity (%) ± SD (L929 cell line; [3])
1 | C[C@@H]1[C@H](O)[C@@H](C)/C=C/C=C/C=C/C=C/C=C/C=C/C=C/[C@H](O[C@@H]2O[C@H](C)[C@@H](O)[C@H](N)[C@@H]2O)C[C@@H]2O[C@](O)(C[C@@H](O)C[C@@H](O)[C@H](O)CC[C@@H](O)C[C@@H](O)CC(=O)O[C@H]1C)C[C@H](O)[C@H]2C(=O)O [Amphotericin B] | 256 µg/mL (≈ 277 µM) | highest drug toxicity | higher compared to the other treatment groups | 13.9% and 13.9 ± 0.4% | 17.9% and 17.9 ± 0.9% | 18.4% and 18.4 ± 0.9% | 0.43 ± 0.03% | 0.41 ± 0.07% | 0.41 ± 0.04% | significantly lower than those of cisplatin | 1.59 mm | 15.71 mm |  |  |  |  |  | 
2 | CNC[C@H](O)[C@@H](O)[C@H](O)[C@H](O)CO.[O]=[Sb](=[O])[OH] [Glucantime] |  |  | higher compared to the other treatment groups |  |  |  |  |  |  |  |  |  | 15.6 ± 0.5% | 18.6 ± 0.6% | 20.3 ± 0.8% | 0.43 ± 0.002% | 0.38 ± 0.01% | 0.35 ± 0.02%
3 | Triton X100 |  |  |  |  |  |  |  |  |  |  |  |  | 90.1 ± 4.5% | 99.4 ± 0.5% | 100 ± 0.0% | 0.14±-0.002% | 0.11 ± 0.02% | 0.11 ± 0.006%
